Consider one molecule from ChEMBL document CHEMBL4715822, “Structure-based lead optimization to improve antiviral potency and ADMET properties of phenyl-1H-pyrrole-carboxamide entry inhibitors targeted to HIV-1 gp120” (Eur J Med Chem, 2018).

The test system of series [1] is Human immunodeficiency virus 1. The series is described as follows: Antiviral activity against clinical isolate HIV-1 92US073 infected in human PBMC cells assessed as reduction in viral transmission to TZM-bl cells pretreated for 1 hr before viral transmission and further incubated for 48 hrs by luciferase based assay. It counts as functional, cell-based. Particulars: Human immunodeficiency virus 1, 92US073, PBMC. The essentials: (§1)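 PBMC from healthy HIV-negative donors infected with replication-competent virus in the presence of 30 μg/ml DEAE-dextran. On day 4 post-infection, cells washed free of virus and counted. 2 × 10⁴ infected PBMC/well pretreated with escalating compound for 1 h at 37 °C, then co-cultured 48 h with TZM-bl targets (10⁴/well, plated 24 h before). TZM-bl lysed, luciferase read, IC50 calculated.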

Series [2] relates to Human immunodeficiency virus 1. The series is described as follows: Antiviral activity against pseudovirus HIV-1 HXB-2 harboring Env I424F mutant infected in human U87.CD4.CXCR4 cells assessed as reduction in viral infection pretreated for 30 mins before viral infection and measured after 3 days by luciferase based assay. It counts as functional, cell-based, M:B_HXB2R. An outline of the steps: (§2)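 Pseudoviruses made in HEK293T by co-transfecting an Env-deleted backbone (pSG3Δenv or pNL4-3.Luc.R-.E-) with an HXB-2 Env plasmid carrying single or double substitutions; Env sequences confirmed by sequencing. Virus pretreated 30 min with graded compound, added to U87-CD4-CXCR4 cells (1 × 10⁴/well, plated overnight), incubated 3 days. Cells lysed, luciferase measured, IC50 calculated.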

For series [3], the system named is Human immunodeficiency virus 1. The series is described as follows: Antiviral activity against pseudovirus HIV-1 HXB-2 harboring Env S375Y mutant infected in human U87.CD4.CXCR4 cells assessed as reduction in viral infection pretreated for 30 mins before viral infection and measured after 3 days by luciferase based assay. It counts as functional, cell-based, M:B_HXB2R. An outline of the steps: as §2

Series [4] has as its system Human immunodeficiency virus 1. The series is described as follows: Antiviral activity against clinical isolate HIV-1 Ru132 infected in human PBMC cells assessed as reduction in viral transmission to TZM-bl cells pretreated for 1 hr before viral transmission and further incubated for 48 hrs by luciferase based assay. It counts as functional, cell-based. Particulars: Human immunodeficiency virus 1, Ru132, PBMC. The essentials: as §1

Series [5] deals with Human immunodeficiency virus 1. The series is described as follows: Antiviral activity against pseudovirus HIV-1 HXB-2 harboring Env M434I/I595F double mutant infected in human U87.CD4.CXCR4 cells assessed as reduction in viral infection pretreated for 30 mins before viral infection and measured after 3 days by luciferase based assay. It counts as functional, cell-based, M:B_HXB2R. An outline of the steps: as §2

The subject of series [6] is Human immunodeficiency virus 1. The series is described as follows: Antiviral activity against clinical isolate HIV-1 BCF03 infected in human PBMC cells assessed as reduction in viral transmission to TZM-bl cells pretreated for 1 hr before viral transmission and further incubated for 48 hrs by luciferase based assay. It counts as functional, cell-based. Particulars: Human immunodeficiency virus 1, BCF03, PBMC.

The nature of series [7]: Apparent permeability across basolateral to apical side in human Caco2 cells incubated for 2 hrs by LC-MS/MS analysis. It counts as ADME, cell-based, Caco-2. Particulars: caco-2, 2 h. The essentials:
(§3)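 Caco-2 monolayers grown three weeks to differentiate; compound in transport buffer pH 7.4 (glucose, 10 mM HEPES, HBSS) added apical (A-B) or basal (B-A) side, with or without 100 μM verapamil; 2 h incubation, both sides sampled. Lucifer yellow 100 μM on A side checks integrity (≤2% transport). Papp = (dQ/dt)/(C0 × A); efflux ratio = Papp(B→A)/Papp(A→B).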

Series [8] has as its system Human immunodeficiency virus 1. The series is described as follows: Antiviral activity against pseudovirus HIV-1 HXB-2 harboring Env N425K mutant infected in human U87.CD4.CXCR4 cells assessed as reduction in viral infection pretreated for 30 mins before viral infection and measured after 3 days by luciferase based assay. In kind it is functional, cell-based, M:B_HXB2R. An outline of the steps: as §2

For series [9], the system named is Human immunodeficiency virus 1. The series is described as follows: Antiviral activity against clinical isolate HIV-1 92US657 infected in human PBMC cells assessed as reduction in viral transmission to TZM-bl cells pretreated for 1 hr before viral transmission and further incubated for 48 hrs by luciferase based assay. In kind it is functional, cell-based. The conditions noted are these: Human immunodeficiency virus 1, 92US657, PBMC. The essentials:
as §1

The subject of series [10] is Human immunodeficiency virus 1. The series is described as follows: Antiviral activity against Laboratory adapted HIV-1 BaL infected in human PBMC cells assessed as reduction in viral transmission to TZM-bl cells pretreated for 1 hr before viral transmission and further incubated for 48 hrs by luciferase based assay. It counts as functional, cell-based. Particulars: Human immunodeficiency virus 1, BaL. The essentials: as §1

For series [11], the system named is Human immunodeficiency virus 1. The series is described as follows: Antiviral activity against pseudovirus HIV-1 HXB-2 harboring Env L116P mutant infected in human U87.CD4.CXCR4 cells assessed as reduction in viral infection pretreated for 30 mins before viral infection and measured after 3 days by luciferase based assay. In kind it is functional, cell-based, M:B_HXB2R. An outline of the steps: as §2

Series [12] can be described thus: Apparent permeability across apical to basolateral side in human Caco2 cells incubated for 2 hrs by LC-MS/MS analysis. In kind it is ADME, cell-based, Caco-2. The conditions noted are these: caco-2, 2 h. The essentials:
as §3
(In general: Caco-2 cells form a polarised layer with tight junctions and transporters.)

For series [13], the system named is Human immunodeficiency virus 1. The series is described as follows: Antiviral activity against pseudovirus HIV-1 HXB-2 harboring Env A204D mutant infected in human U87.CD4.CXCR4 cells assessed as reduction in viral infection pretreated for 30 mins before viral infection and measured after 3 days by luciferase based assay. It counts as functional, cell-based, M:B_HXB2R. An outline of the steps: as §2

Series [14] is described as follows: Solubility in 5% DMSO at pH 7.4 at 500 uM incubated for 90 mins in shaker by spectrophotometry. It counts as physicochemical. The essentials:
(§4)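 DMSO stock diluted to 500 μM in universal aqueous buffer pH 7.4 with 2 or 5% DMSO final; quadruplicate, 90 min shaking at room temperature in filter plate, vacuum filtered; filtrate in 20% acetonitrile read by UV absorbance at six wavelengths. Filtrate/standard ratio binned as ~500, 100–500 or <100 μM.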

In series [15] the test system is Human immunodeficiency virus 1. The series is described as follows: Antiviral activity against clinical isolate HIV-1 93RW018 infected in human PBMC cells assessed as reduction in viral transmission to TZM-bl cells pretreated for 1 hr before viral transmission and further incubated for 48 hrs by luciferase based assay. In kind it is functional, organism-based. The conditions noted are these: Human immunodeficiency virus 1, 93RW018, PBMC.

Series [16] concerns Human immunodeficiency virus 1. The series is described as follows: Antiviral activity against pseudovirus HIV-1 HXB-2 harboring Env S375W mutant infected in human U87.CD4.CXCR4 cells assessed as reduction in viral infection pretreated for 30 mins before viral infection and measured after 3 days by luciferase based assay. In kind it is functional, cell-based, M:B_HXB2R. An outline of the steps:
as §2

Series [17] has as its system Human immunodeficiency virus 1. The series is described as follows: Antiviral activity against clinical isolate HIV-1 93BR019 infected in human PBMC cells assessed as reduction in viral transmission to TZM-bl cells pretreated for 1 hr before viral transmission and further incubated for 48 hrs by luciferase based assay. In kind it is functional, cell-based. The conditions noted are these: Human immunodeficiency virus 1, 93BR019, PBMC.

Series [18] has as its system Human immunodeficiency virus 1. The series is described as follows: Antiviral activity against HIV-1 ADA infected in human MOLT-4 cells assessed as reduction in viral transmission to TZM-bl cells incubated for 48 hrs by luciferase based assay. In kind it is functional, organism-based. The conditions noted are these: Human immunodeficiency virus 1, ADA, MOLT-4, 48 h.

Series [19] concerns Human immunodeficiency virus 1. The series is described as follows: Antiviral activity against Laboratory adapted HIV-1 LA1 infected in human PBMC cells assessed as reduction in viral transmission to TZM-bl cells pretreated for 1 hr before viral transmission and further incubated for 48 hrs by luciferase based assay. It counts as functional, organism-based. Particulars: Human immunodeficiency virus 1, LA1, PBMC. The essentials: as §1

Series [20] concerns Human immunodeficiency virus 1. The series is described as follows: Antiviral activity against clinical isolate HIV-1 CMU02 infected in human PBMC cells assessed as reduction in viral transmission to TZM-bl cells pretreated for 1 hr before viral transmission and further incubated for 48 hrs by luciferase based assay. In kind it is functional, cell-based. The conditions noted are these: Human immunodeficiency virus 1, CMU02, PBMC.

Series [21] concerns Human immunodeficiency virus 1. The series is described as follows: Antiviral activity against pseudovirus HIV-1 HXB-2 harboring Env S375H mutant infected in human U87.CD4.CXCR4 cells assessed as reduction in viral infection pretreated for 30 mins before viral infection and measured after 3 days by luciferase based assay. It counts as functional, cell-based, M:B_HXB2R. The essentials: as §2

A short description of series [22]: Solubility in 2 % DMSO at pH 7.4 at 500 uM incubated for 90 mins in shaker by spectrophotometry. It counts as physicochemical. An outline of the steps:
as §4

Molecules are shown by their SMILES. ≈ marks a conversion by molar mass, not a printed value. Bounds are passed on as bounds.

For orientation: IC50 means the concentration that gives 50% inhibition. The term kinetic solubility denotes the concentration staying in solution when a stock, usually in DMSO, is diluted into the medium. As for `COc1cnc(-n2cnc(C)n2)c2[nH]cc(C(=O)C(=O)N3CCN(C(=O)c4ccccc4)CC3)c12`, the IC50 in series [1] was 100 nM; in [2], more than 1000 nM; in series [3], more than 1000 nM; in series [4], 100 nM; in [5], 8 nM; in series [6], more than 6000 nM. In addition, the IC50 is 8 nM in series [8]; 100 nM in [9]; 100 nM in series [10]; more than 1000 nM in [11]; more than 1000 nM in series [13]; 100 nM in series [15]. Further, the IC50 in series [16] is more than 1000 nM; in series [17], 100 nM; in series [18], 400 nM; in series [19], 100 nM; in [20], more than 6000 nM; in series [21], more than 1000 nM. In addition, the results for the Papp in [7] and in series [12] were 32 10^-6 cm/s and 9.27 10^-6 cm/s, respectively. The results for the solubility (kinetic) at […], 500 µM in series [14] and in series [22] were 100 µM (≈ 47.3 µg/mL) and less than 100 µM, respectively.
